Here are results for eight compounds from ChEMBL document CHEMBL4270664 (J Med Chem, 2018).

Where only a bound is given, the exact number is not on record here.

Data set [1] can be described thus: Half life in mouse at 3 mg/kg, iv. It counts as ADME, organism-based. The conditions noted are these: in vivo. The gist of the method:
(§1)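 Mice were dosed at 3 mg/kg intravenously, with plasma sampled at 6 time points and n = 2 mice per time point.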

The nature of data set [2]: Cmax in mouse at 3 mg/kg, iv. It counts as ADME, organism-based. Also noted: dose 3 mg/kg, route intravenous. The conditions noted are these: in vivo. In outline:
as §1

The nature of data set [3]: AUClast in mouse at 3 mg/kg, iv. It counts as ADME, organism-based. Also noted: dose 3 mg/kg, time 0 - last, route intravenous. The conditions noted are these: in vivo. In outline: as §1
The nature of data set [4]: Clearance in mouse at 3 mg/kg, iv. It counts as ADME, organism-based. Conditions: in vivo. The gist of the method: as §1
Data set [5] in a line: Oral bioavailability in mouse at 3 mg/kg. The data set is classed as ADME, organism-based. The conditions noted are these: in vivo. In outline:
(§2)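 Mice were dosed at 3 mg/kg by oral or intraperitoneal route in an extended PK study. Oral bioavailability was derived against the iv route.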

Data set [6] can be described thus: Cmax in mouse at 3 mg/kg, po. It counts as ADME, organism-based. Also noted: dose 3 mg/kg, route oral. The conditions noted are these: in vivo. The gist of the method:
as §2

Data set [7] can be described thus: Cmax in mouse at 3 mg/kg, ip. The data set is classed as ADME, organism-based. Also noted: dose 3 mg/kg, route intraperitoneal. The conditions noted are these: in vivo. In outline:
as §2

Data set [8] is described as follows: Half life in mouse at 3 mg/kg, ip. The conditions noted are these: in vivo. The data set is classed as ADME, organism-based. In outline:
as §2

The target of data set [9] is High affinity nerve growth factor receptor (Homo sapiens, UniProt P04629). Briefly: Inhibition of N-terminal GST-tagged human TRKA cytoplasmic domain (436 to 790 end residues) expressed in baculovirus expression system using fluorecence-labeled substrate by MCE assay.
For data set [10], the target named is NT-3 growth factor receptor (Homo sapiens, UniProt Q16288). As to the kind of experiment: Inhibition of N-terminal GST-tagged human TRKC cytoplasmic domain (456 to 825 end residues) expressed in baculovirus expression system using fluorecence-labeled substrate by MCE assay.
The target in data set [11] is Serine/threonine-protein kinase SIK2 (Homo sapiens, UniProt Q9H0K1). Briefly: Inhibition of N-terminal GST-tagged full length human QIK (1 to 926 end residues) expressed in baculovirus expression system using fluorecence-labeled substrate by MCE assay.
Data set [12] addresses STE20-like serine/threonine-protein kinase (Homo sapiens, UniProt Q9H2G2). Briefly: Inhibition of N-terminal GST-tagged full length human SLK (1 to 1152 end residues) expressed in baculovirus expression system using fluorecence-labeled substrate by MCE assay.
Data set [13] has as its target T1, NUAK family SNF1-like kinase 1 (Homo sapiens, UniProt O60285).
T1 sequence (O60285 whole entry): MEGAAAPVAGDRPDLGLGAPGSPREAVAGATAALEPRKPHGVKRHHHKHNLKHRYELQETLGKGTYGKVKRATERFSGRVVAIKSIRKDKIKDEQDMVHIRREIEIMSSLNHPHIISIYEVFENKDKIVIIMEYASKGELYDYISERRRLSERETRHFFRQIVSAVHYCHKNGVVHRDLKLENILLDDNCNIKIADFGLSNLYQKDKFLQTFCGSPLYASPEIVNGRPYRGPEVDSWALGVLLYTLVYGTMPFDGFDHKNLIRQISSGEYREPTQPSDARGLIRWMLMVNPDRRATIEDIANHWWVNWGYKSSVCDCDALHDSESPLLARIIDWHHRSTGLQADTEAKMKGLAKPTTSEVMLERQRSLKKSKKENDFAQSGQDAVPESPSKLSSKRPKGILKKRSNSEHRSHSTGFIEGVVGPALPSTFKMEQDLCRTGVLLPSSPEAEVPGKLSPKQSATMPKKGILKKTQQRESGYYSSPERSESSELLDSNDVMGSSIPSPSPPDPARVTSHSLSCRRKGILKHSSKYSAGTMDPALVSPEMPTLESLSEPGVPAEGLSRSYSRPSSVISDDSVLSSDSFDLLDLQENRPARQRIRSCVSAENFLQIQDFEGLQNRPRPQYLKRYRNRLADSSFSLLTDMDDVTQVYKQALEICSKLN
As to the kind of experiment: Inhibition of N-terminal GST-tagged full length human NuaK1 (1 to 661 end residues) expressed in baculovirus expression system using fluorecence-labeled substrate by MCE assay.

Data set [14] has as its target Mast/stem cell growth factor receptor Kit (Homo sapiens, UniProt P10721). As to the kind of experiment: Inhibition of N-terminal GST-tagged human KIT cytoplasmic domain (544 to 976 end residues) expressed in baculovirus expression system using fluorecence-labeled substrate by MCE assay.
Data set [15] in a line: Tmax in NSG mouse xenografted with human 697 cells at 30 mg/kg, ip administered as single dose. The data set is classed as ADME, organism-based. Conditions: in vivo. In general terms: A xenograft is tissue or cells of one species grown in another, often human tumour cells in immunodeficient mice.
A short description of data set [16]: Half life in NSG mouse xenografted with human 697 cells at 30 mg/kg, ip administered as single dose. The data set is classed as ADME, organism-based. The conditions noted are these: in vivo.
The species entered for the next data set is Mus musculus. As to the kind of experiment: animal or person. Conditions: Mus musculus, 697, ip, 10 min, read-out: INH.
Data set [17] concerns the target T2, Tyrosine-protein kinase Mer (Homo sapiens) (UniProt Q12866).
T2 sequence (whole entry): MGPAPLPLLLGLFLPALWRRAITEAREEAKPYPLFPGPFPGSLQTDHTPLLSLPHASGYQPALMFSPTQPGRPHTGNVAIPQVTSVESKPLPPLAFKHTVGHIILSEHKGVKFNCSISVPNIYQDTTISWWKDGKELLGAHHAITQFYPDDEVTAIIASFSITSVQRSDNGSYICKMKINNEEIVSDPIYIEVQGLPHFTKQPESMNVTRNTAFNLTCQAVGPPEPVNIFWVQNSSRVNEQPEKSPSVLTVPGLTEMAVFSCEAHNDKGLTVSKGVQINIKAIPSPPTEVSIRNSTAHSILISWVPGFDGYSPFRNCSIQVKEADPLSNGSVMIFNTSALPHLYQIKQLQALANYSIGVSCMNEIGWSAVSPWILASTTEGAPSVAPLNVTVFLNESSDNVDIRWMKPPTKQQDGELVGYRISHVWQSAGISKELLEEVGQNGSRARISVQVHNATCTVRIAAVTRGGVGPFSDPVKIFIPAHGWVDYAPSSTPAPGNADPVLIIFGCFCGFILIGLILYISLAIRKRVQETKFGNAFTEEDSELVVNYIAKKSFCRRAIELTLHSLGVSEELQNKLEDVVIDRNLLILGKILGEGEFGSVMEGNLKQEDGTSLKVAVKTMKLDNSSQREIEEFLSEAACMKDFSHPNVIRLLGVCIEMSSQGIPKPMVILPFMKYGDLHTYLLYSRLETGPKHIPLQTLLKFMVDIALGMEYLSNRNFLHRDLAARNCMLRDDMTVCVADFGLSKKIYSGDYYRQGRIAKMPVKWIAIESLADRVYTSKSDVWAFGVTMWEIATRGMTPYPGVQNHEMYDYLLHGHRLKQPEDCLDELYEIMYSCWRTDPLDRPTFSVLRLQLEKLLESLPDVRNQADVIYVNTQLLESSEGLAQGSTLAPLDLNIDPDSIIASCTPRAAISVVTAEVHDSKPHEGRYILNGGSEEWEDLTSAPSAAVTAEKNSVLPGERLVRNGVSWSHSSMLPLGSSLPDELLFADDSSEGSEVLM
The conditions noted are these: 100 nM.

Sequence of Serine/threonine-protein kinase SIK2 (Q9H0K1 whole entry): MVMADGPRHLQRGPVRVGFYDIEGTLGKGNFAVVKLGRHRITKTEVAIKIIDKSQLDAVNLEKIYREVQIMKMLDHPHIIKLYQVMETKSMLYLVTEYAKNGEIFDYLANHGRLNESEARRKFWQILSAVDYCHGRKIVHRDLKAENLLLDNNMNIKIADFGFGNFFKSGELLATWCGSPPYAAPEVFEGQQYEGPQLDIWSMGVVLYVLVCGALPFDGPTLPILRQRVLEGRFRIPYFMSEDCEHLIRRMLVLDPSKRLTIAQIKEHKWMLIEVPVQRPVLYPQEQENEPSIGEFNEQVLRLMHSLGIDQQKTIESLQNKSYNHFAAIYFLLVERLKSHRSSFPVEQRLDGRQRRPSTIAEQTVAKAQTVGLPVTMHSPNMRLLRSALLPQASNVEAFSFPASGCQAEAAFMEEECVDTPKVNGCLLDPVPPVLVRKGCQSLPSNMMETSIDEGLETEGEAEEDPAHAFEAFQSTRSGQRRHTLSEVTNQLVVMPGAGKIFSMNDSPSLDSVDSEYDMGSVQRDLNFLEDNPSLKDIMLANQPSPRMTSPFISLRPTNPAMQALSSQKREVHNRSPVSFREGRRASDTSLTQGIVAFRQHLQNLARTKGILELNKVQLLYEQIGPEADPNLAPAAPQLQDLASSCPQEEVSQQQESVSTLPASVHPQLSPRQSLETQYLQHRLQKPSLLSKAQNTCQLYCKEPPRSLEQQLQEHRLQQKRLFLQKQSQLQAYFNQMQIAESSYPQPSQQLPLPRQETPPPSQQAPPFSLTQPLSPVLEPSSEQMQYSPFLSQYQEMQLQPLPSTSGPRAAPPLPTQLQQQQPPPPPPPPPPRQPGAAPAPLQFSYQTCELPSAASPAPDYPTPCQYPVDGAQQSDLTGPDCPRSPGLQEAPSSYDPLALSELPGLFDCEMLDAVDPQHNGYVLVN
Sequence of STE20-like serine/threonine-protein kinase (Q9H2G2 whole entry): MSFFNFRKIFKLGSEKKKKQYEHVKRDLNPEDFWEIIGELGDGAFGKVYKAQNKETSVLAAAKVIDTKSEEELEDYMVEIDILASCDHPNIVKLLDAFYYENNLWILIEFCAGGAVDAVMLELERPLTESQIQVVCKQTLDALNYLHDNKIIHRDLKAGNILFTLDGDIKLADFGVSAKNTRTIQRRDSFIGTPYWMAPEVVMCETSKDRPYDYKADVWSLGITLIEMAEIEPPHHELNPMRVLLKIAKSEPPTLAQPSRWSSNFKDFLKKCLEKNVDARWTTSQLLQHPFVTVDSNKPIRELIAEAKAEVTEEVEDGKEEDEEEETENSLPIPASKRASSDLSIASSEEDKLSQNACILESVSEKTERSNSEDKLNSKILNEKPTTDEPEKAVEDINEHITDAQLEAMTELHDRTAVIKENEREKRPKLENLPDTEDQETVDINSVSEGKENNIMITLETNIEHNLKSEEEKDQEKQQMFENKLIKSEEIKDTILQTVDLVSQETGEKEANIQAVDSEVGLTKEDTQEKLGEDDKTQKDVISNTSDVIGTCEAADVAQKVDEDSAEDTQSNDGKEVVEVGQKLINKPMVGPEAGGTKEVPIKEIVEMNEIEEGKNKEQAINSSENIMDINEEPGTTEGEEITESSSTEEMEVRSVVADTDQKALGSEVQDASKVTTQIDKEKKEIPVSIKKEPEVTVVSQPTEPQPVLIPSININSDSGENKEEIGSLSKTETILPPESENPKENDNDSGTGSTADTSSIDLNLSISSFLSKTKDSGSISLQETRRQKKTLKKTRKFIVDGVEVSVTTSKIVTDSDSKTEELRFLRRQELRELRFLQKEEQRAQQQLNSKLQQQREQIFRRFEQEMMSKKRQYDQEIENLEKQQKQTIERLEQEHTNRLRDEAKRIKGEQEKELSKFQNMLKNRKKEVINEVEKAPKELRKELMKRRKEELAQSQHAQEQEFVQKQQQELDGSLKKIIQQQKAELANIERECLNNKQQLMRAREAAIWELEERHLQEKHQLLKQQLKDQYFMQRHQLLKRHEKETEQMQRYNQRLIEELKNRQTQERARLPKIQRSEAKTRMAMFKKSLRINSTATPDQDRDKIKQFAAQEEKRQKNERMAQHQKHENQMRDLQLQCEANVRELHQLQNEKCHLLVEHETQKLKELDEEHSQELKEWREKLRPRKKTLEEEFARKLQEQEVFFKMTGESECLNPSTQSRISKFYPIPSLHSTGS
Sequence of High affinity nerve growth factor receptor (P04629 whole entry, the tested form may be a part): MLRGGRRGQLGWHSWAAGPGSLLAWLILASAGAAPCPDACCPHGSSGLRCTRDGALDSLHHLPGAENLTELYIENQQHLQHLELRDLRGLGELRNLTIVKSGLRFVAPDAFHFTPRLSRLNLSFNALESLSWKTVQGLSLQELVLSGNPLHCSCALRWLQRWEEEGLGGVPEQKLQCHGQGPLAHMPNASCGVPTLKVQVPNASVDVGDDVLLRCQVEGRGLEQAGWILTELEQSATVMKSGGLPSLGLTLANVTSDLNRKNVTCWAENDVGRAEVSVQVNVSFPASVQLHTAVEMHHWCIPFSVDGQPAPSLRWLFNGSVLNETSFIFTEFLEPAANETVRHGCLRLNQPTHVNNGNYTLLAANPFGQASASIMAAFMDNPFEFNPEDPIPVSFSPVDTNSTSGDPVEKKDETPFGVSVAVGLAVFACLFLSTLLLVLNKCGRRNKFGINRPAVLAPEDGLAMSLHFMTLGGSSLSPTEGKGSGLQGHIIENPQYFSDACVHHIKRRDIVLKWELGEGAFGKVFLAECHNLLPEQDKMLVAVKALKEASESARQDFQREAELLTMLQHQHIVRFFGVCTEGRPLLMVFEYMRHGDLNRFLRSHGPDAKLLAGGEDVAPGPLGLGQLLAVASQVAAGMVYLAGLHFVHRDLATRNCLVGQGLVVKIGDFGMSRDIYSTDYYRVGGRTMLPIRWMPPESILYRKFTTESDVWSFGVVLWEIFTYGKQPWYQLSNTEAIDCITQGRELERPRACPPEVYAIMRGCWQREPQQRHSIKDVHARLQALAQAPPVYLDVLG
Sequence of NT-3 growth factor receptor (Q16288 whole entry, the tested form may be a part): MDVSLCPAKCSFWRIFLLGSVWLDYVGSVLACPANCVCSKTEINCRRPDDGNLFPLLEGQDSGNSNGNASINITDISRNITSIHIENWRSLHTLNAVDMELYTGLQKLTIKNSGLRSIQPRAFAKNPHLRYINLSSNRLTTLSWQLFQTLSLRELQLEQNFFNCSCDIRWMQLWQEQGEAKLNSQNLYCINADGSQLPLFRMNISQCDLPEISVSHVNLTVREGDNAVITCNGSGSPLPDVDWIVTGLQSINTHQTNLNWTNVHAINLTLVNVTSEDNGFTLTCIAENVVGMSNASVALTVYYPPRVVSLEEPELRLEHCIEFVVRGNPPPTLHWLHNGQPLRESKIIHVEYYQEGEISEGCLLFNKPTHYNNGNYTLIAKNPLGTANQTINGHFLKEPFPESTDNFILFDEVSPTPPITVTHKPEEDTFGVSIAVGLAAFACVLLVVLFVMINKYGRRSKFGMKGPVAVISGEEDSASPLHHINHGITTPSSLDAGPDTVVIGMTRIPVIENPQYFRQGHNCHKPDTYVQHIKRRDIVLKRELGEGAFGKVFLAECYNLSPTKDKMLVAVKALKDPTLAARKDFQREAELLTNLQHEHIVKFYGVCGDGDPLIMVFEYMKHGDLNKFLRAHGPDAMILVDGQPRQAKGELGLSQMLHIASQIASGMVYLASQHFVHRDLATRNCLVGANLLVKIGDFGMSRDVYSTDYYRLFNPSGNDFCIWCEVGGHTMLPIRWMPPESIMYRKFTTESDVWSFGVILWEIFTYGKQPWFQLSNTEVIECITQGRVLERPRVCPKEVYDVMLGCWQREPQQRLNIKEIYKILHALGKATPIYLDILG
Sequence of Mast/stem cell growth factor receptor Kit (P10721 whole entry, the tested form may be a part): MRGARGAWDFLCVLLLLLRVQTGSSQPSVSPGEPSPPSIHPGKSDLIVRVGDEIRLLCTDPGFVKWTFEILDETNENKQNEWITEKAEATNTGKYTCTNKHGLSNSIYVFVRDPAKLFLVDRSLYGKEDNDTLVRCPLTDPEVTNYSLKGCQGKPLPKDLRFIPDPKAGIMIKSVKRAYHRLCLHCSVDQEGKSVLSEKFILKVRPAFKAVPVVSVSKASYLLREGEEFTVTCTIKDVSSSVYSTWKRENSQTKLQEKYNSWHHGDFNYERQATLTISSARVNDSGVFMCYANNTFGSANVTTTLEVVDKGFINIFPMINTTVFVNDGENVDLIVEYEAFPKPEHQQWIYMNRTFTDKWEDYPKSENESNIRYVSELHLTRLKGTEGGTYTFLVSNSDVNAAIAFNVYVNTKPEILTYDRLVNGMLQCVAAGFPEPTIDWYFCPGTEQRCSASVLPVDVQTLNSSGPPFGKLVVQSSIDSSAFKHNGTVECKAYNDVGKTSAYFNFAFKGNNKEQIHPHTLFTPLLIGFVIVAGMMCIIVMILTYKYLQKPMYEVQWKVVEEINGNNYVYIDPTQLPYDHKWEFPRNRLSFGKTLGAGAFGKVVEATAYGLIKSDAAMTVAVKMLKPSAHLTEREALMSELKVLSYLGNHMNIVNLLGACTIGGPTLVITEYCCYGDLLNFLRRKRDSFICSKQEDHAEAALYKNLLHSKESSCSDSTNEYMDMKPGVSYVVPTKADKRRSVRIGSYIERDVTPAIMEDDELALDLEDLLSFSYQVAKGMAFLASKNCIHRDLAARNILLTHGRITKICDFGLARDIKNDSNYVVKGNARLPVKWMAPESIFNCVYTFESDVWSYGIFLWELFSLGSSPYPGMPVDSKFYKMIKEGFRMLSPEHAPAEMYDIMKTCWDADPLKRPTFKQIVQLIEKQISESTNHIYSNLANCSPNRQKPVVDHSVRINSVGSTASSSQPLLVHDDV

The half-life is the time needed for the level to fall by half in the phase considered. Higher therefore signals slow loss. A word on the Cmax: it is the highest concentration seen after dosing. Usually AUC(0-t) stands for the area under the concentration-time curve up to a stated or last time point. Higher therefore signals more exposure. What is called clearance is a measure of how efficiently the substance is removed, as volume per time. The low end stands for inefficient removal, the high end for efficient removal. Compound `CCC[C@H](C)Nc1ncc2c(-c3ccc(CN4C5CCC4CC5)cc3)cn([C@H]3CC[C@H](O)CC3)c2n1` showed a half-life in data set [1] of 1.8 h. This compound had a Cmax in data set [2] of 0.1 µM. In [3], this compound returned an exposure AUC(0-t) of 0.28 µM·h. The clearance in data set [4] came to 302 mL/min/kg.

In data set [1], `CCC[C@H](C)Nc1ncc2c(-c3ccc(S(=O)(=O)N4CCN(C)CC4)cc3F)cn([C@H]3CC[C@H](O)CC3)c2n1` showed a half-life of 0.65 h. The compound further came in with a Cmax in data set [2] of 6.5 µM. Further, in data set [3], the AUC(0-t) is 1.6 µM·h. Moreover, the clearance in data set [4] turned out to be 50 mL/min/kg.

Consider `CCC[C@H](C)Nc1ncc2c(-c3cnn(C4CCNCC4)c3)cn([C@H]3CC[C@H](O)CC3)c2n1`, for which the half-life in [1] is 2.1 h. Also, the Cmax in data set [2] amounted to 13.8 µM. The compound also registered an AUC(0-t) in data set [3] of 2.8 µM·h. This compound showed a clearance in [4] of 32 mL/min/kg.

Compound `CCC[C@H](C)Nc1ncc2c(-c3ccnc(N4CCNCC4)c3)cn([C@H]3CC[C@H](O)CC3)c2n1` had a half-life in [1] of 2.6 h. The same compound yielded a Cmax in data set [2] of 3.5 µM. The AUC(0-t) in data set [3] came out at 1.5 µM·h. In addition, in data set [4], the clearance was determined as 55 mL/min/kg.

In data set [1], `CCC[C@H](C)Nc1ncc2c(-c3ccc(CNCCN(CC)CC)cc3)cn([C@H]3CC[C@H](O)CC3)c2n1` showed a half-life of 3.65 h. Also, in [2], the Cmax turned out to be 1.7 µM. The AUC(0-t) in [3] was 1.2 µM·h. Also, the clearance in data set [4] stood at 54 mL/min/kg.

The term bioavailability denotes dose-corrected exposure relative to a reference, in per cent. A low value points to little systemic uptake. What is called IC50 is the concentration needed to halve the response being measured. A high value points to weaker potency in that assay. A word on the Tmax: it is the time at which the peak concentration occurs. `CCC[C@H](C)Nc1ncc2c(-c3ccc(CN4CCCN(C)CC4)cc3)cn([C@H]3CC[C@H](O)CC3)c2n1`: the half-life was 3 h in [1], 1.43 h in [8] and 3 h in [16]. Besides, the Cmax in data set [2] came out at 5.2 µM; in data set [6], 0.061 µM; in data set [7] it was 0.6 µM. This compound gave an AUC(0-t) in data set [3] of 2.7 µM·h. In addition, in data set [4], the clearance was found to be 29 mL/min/kg. In data set [5], this compound gave a bioavailability of 15%. Further, the IC50 in data set [9] was 0.0036 µM; in [10], 0.0084 µM; in data set [11], above 0.1 µM; in data set [12] it was 0.047 µM; in data set [13], above 0.1 µM; in data set [14], above 0.1 µM. Also, the Tmax in data set [15] is 5 min. In addition, the inhibition at 30 mg/kg in the data set filed under Mus musculus came out at 75%.

For `CCC[C@H](C)Nc1ncc2c(-c3ccc(CN4CCOCC4)cc3)cn([C@H]3CC[C@H](O)CC3)c2n1`, the half-life in data set [1] is 1.4 h. The compound also yielded a maximum concentration (Cmax) in data set [2] of 8.6 µM. Also, in data set [3], the exposure AUC(0-t) came out at 2.2 µM·h. Further, the clearance in [4] came out at 41 mL/min/kg.

In [17], `CCCCNc1ncc2c(-c3ccc(CN4CCN(C)CC4)cc3)cn([C@H]3CC[C@H](O)CC3)c2n1` had an inhibition of 100%.
